Broadly, the IC50 is the concentration at which inhibition is half-maximal.

This is an account of results in ChEMBL document CHEMBL4823331, “Identification of gp120 Residue His105 as a Novel Target for HIV-1 Neutralization by Small-Molecule CD4-Mimics” (ACS Med Chem Lett, 2021).

The nature of experiment [1]: Inhibition of gp120 (Gln 105 residue) in HIV-1 JR-FL infected in dog Cf2Th-CD4/CCR5 cells assessed as inhibition of viral entry incubated for 30 mins prior to infection and further incubated for 48 to 72 hrs in presence of firefly D-luciferin free acid and ATP by single-round infection luciferase assay. It counts as cell-based. Conditions: Human immunodeficiency virus 1, JR-FL. The procedure, abridged: (§1)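 Cf2Th canine cells expressing CD4 and CCR5 were infected with the named HIV-1 strain in the presence of compound. IC50 was taken as the concentration giving 50% inhibition of viral infection, reported as mean ± SD. Groups were compared by one-tailed unpaired t test (N = 3).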

Experiment [2] in a line: Inhibition of gp120 (His 105 residue) in HIV-1 BG505 infected in dog Cf2Th-CD4/CCR5 cells assessed as inhibition of viral entry incubated for 30 mins prior to infection and further incubated for 48 to 72 hrs in presence of firefly D-luciferin free acid and ATP by single-round infection luciferase assay. It counts as cell-based. Particulars: Human immunodeficiency virus 1, BG505, Cf2Th-CD4/CCR5. The procedure, abridged:
as §1

With `CNCc1ccc2c(c1)[C@@H](CCCO)[C@H](CNC(=N)N)[C@H]2NC(=O)C(=O)Nc1ccc(Cl)c(F)c1`, the IC50 was 8.25 µM in experiment [1] and 136 µM in experiment [2].

On to `CNCc1ccc2c(c1)[C@@H](CCC(=O)CO)[C@H](CNC(=N)N)[C@H]2NC(=O)C(=O)Nc1ccc(Cl)c(F)c1`, for which the IC50 in experiment [1] was 4.97 µM; in experiment [2], 166 µM.

For `C=CCC[C@@H]1c2ccc(CNC)cc2[C@H](NC(=O)C(=O)Nc2ccc(Cl)c(F)c2)[C@H]1CNC(=N)N`, the values for the IC50 in experiment [1] and in experiment [2] were 16.2 µM and over 100 µM, respectively.

For `C=CCC[C@@H]1c2cc(CNC)ccc2[C@H](NC(=O)C(=O)Nc2ccc(Cl)c(F)c2)[C@H]1CNC(=N)N`, the IC50 in experiment [1] amounted to 9.22 µM; in experiment [2] it was 106 µM.

Take `CNCc1ccc2c(c1)[C@@H](CC[C@@H](O)CO)[C@H](CNC(=N)N)[C@H]2NC(=O)C(=O)Nc1ccc(Cl)c(F)c1`: in experiment [1], the IC50 was determined as 22 µM.

As for `CNCc1ccc2c(c1)C[C@H](CNC(=N)N)[C@H]2NC(=O)C(=O)Nc1ccc(Cl)c(F)c1`, the IC50 amounted to 9 µM in experiment [1] and 226 µM in experiment [2].

For the compound `CNCc1ccc2c(c1)[C@H](NC(=O)C(=O)Nc1ccc(Cl)c(F)c1)[C@@H](CNC(=N)N)[C@@H]2CCCO`, the IC50 in experiment [1] was 9.45 µM; in experiment [2], 164 µM.

As for `CNCc1ccc2c(c1)[C@H](NC(=O)C(=O)Nc1ccc(Cl)c(F)c1)[C@@H](CNC(=N)N)[C@@H]2CC[C@H](O)CO`, in experiment [1], the IC50 stood at 27.8 µM.

With `CNCc1ccc2c(c1)[C@@H](CC[C@H](O)CO)[C@H](CNC(=N)N)[C@H]2NC(=O)C(=O)Nc1ccc(Cl)c(F)c1`, the IC50 in experiment [1] stood at 17.7 µM.

For the compound `CNCc1ccc2c(c1)[C@H](NC(=O)C(=O)Nc1ccc(Cl)c(F)c1)[C@@H](CNC(=N)N)[C@@H]2CCC(O)CO` (stereo not given in full), the IC50 is 19.5 µM in experiment [1] and over 300 µM in experiment [2].

On to `CNCc1ccc2c(c1)[C@@H](CCC(O)CO)[C@H](CNC(=N)N)[C@H]2NC(=O)C(=O)Nc1ccc(Cl)c(F)c1` (mixture of isomers), for which the IC50 in experiment [1] was 8.29 µM; in experiment [2], 130 µM.

Regarding `CCCC[C@@H]1c2cc(CNC)ccc2[C@H](NC(=O)C(=O)Nc2ccc(Cl)c(F)c2)[C@H]1CNC(=N)N`, in experiment [1], the IC50 was determined as 32.5 µM.
